Experiments:
Format in all cases: biochemical
[1] = target: T1, human recombinant (hr) FAP (Homo sapiens, UniProt Q12884); assay: Inhibition of hrFAP
T1 sequence (Q12884 1-760): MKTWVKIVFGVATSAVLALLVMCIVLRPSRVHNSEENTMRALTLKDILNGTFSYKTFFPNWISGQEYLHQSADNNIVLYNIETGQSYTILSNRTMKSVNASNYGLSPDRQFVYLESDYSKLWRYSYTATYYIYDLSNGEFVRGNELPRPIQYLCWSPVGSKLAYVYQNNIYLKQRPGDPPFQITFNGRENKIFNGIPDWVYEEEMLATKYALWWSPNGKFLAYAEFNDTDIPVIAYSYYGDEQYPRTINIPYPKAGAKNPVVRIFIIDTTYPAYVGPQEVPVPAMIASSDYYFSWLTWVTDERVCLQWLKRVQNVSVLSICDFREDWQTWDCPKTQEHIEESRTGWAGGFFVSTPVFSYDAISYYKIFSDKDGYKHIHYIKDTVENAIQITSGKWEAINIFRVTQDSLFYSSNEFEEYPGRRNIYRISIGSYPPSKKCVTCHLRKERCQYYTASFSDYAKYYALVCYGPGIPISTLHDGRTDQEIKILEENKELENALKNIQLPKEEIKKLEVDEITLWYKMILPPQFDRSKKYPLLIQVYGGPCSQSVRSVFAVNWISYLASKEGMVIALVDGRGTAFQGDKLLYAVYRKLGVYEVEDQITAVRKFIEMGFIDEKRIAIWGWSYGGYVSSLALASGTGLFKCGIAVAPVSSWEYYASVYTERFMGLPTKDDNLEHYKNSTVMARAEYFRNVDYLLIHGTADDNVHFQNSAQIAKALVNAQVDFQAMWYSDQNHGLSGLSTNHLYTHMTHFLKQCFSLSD
Outline: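 Recombinant human FAP, 0.01 μg per well, in 50 mM Tris, 1 M NaCl, 1 mg mL−1 BSA, pH 7.5. Preincubated 30 min at 37 °C with test compound at 5, 10, 20, 50 and 100 nM. Then 50 μM Z-Gly-Pro-AMC was added and the fluorescence increase followed for 60 min at 37 °C (λex/λem 360/460 nm). Triplicate wells, experiment repeated twice. IC50 determined graphically; Ki calculated.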

hrDPP IV = hrDPP IV (Homo sapiens, UniProt P27487); assay: Inhibition of hrDPP IV
Outline: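 Recombinant human DPP IV, 0.01 μg per well, in 25 mM Tris, 1 mg mL−1 BSA, pH 8.0. Enzyme preincubated 30 min at 37 °C with test compound […]. Residual activity was read with 50 μM H-Gly-Pro-AMC as fluorescence increase over 60 min at 37 °C, 360/460 nm. Triplicate wells, repeated twice. IC50 determined graphically.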

hrPREP = target: T2, hrPREP (Homo sapiens, UniProt P48147); assay: Inhibition of hrPREP
T2 sequence (P48147 1-710): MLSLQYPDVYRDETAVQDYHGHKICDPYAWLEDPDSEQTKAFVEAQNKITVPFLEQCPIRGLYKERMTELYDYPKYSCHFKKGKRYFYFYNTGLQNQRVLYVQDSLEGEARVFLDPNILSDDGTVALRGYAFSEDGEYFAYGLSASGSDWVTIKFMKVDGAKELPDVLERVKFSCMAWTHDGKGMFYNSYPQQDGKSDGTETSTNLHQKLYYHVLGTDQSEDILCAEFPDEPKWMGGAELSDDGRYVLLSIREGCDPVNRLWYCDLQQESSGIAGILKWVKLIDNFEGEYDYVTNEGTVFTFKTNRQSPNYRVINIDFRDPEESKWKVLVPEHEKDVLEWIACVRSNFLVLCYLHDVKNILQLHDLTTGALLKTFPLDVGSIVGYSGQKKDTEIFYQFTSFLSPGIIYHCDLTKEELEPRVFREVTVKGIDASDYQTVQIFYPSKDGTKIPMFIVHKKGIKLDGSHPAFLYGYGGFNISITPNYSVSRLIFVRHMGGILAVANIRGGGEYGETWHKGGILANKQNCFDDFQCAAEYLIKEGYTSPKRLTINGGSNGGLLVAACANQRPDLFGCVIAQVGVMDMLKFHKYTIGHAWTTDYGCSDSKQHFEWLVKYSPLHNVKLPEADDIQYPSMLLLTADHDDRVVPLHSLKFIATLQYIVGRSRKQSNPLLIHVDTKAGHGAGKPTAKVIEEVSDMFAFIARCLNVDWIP

Sequence of hrDPP IV (P27487 whole entry): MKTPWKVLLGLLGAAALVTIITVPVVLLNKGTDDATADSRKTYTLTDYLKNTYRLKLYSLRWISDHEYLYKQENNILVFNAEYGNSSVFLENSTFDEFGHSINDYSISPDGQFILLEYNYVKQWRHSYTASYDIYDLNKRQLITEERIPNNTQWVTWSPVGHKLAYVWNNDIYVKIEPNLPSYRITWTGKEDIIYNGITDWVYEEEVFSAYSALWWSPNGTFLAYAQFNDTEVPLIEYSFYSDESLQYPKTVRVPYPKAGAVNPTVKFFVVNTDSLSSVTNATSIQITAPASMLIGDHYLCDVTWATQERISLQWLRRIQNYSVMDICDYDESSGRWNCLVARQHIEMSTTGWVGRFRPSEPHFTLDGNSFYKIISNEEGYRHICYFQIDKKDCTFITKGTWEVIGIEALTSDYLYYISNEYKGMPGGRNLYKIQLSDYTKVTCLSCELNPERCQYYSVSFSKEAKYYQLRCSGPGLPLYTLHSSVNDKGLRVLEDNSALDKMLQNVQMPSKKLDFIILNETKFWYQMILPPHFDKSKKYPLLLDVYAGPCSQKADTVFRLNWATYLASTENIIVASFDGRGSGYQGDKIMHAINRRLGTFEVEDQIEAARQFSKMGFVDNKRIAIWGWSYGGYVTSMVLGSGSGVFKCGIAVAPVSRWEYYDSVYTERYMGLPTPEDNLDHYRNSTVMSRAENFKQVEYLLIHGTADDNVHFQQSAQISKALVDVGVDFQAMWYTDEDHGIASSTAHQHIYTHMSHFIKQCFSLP

## N#C[C@@H]1CCCN1C(=O)CNC(=O)c1ccnc2ccc(Br)cc12 [compound 5, (S)-6-bromo-N-(2-(2-cyanopyrrolidin-1-yl)-2-oxoethyl)quinoline-4-carboxamide]
[1]
  IC50: 30 ± 5 nM
  Ki: 12 ± 1.8 nM
hrDPP IV
  IC50: > 100 µM
hrDPP IV; FAP with respect to DPP IV
  selectivity index SI FAP/DPP IV: higher than 3300
hrPREP
  IC50: > 100 µM
hrPREP; FAP with respect to PREP
  selectivity index SI FAP/PREP: higher than 3300

Source: PMC9072645 (RSC Advances, 2019)
